Values joined by “and” are separate entries in the source; they are usually repeats but may differ in a detail not shown here. Equal entries are not always repeated.
Tested on: Fibroblast
Experiment: Multiplex assay against human fibroblast
Type: toxicity, cell-based
Outline: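 On a CQ1 microscope at 37°C and 5% CO2, live cells were imaged after compound addition. They had been stained at seeding with Hoechst33342, BioTracker Green Microtubule Cytoskeleton Dye, MitoTracker Red and Annexin V Alexa Fluor 680. CellPathfinder machine-learning gating assigned cells to Hoechst high-intensity objects or normal cells, normal cells to healthy, pyknosed or fragmented nuclei, and pyknosed cells to mitotic or apoptotic. Tubulin, mitochondrial-mass and membrane-permeability phenotypes are per cents of healthy-nucleus cells.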

[1] = 12 h, 1 µM, compound concentration 1 uM
[2] = 12 h, 10 µM, compound concentration 10 uM
[3] = 24 h, 1 µM, compound concentration 1 uM
[4] = 24 h, 10 µM, compound concentration 10 uM
[5] = 48 h, 1 µM, compound concentration 1 uM
[6] = 48 h, 10 µM, compound concentration 10 uM

CC(C)Oc1ccc(F)c(-c2cnc(N)c(C(=O)Nc3cnccc3N3CCC[C@@H](C(=O)O)C3)n2)c1
Population Apoptotic (%) [1]: 23.53% and 20.59%
Population Fragmented Nuclei (%) [1]: 23.08% and 16.74%
Population Healthy Nuclei (%) [1]: 53.85% and 68.67%
Population Hoechst High Intensity Objects (%) [1]: 0%
Population Membrane Permeable-Phenotype (%) [1]: 1.68% and 3.12%
Population Mitochondria Different-Phenotype (%) [1]: 7.56% and 5.62%
Population Mitotic Cells (%) [1]: 76.47% and 79.41%
Population Normal (%) [1]: 100%
Population Pyknosed Nuclei (%) [1]: 23.08% and 14.59%
Population Tubulin-Different-Phenotype (%) [1]: 15.97% and 18.12%
Total Cell Count [1]: 221 and 233
Population Apoptotic (%) [2]: 16.67% and 33.33%
Population Fragmented Nuclei (%) [2]: 29.81% and 29.75%
Population Healthy Nuclei (%) [2]: 60.87% and 65.82%
Population Hoechst High Intensity Objects (%) [2]: 0%
Population Membrane Permeable-Phenotype (%) [2]: 16.33% and 15.38%
Population Mitochondria Different-Phenotype (%) [2]: 5.61% and 3.53%
Population Mitotic Cells (%) [2]: 83.33% and 66.67%
Population Normal (%) [2]: 100%
Population Pyknosed Nuclei (%) [2]: 9.32% and 4.43%
Population Tubulin-Different-Phenotype (%) [2]: 45.92% and 79.17%
Total Cell Count [2]: 322 and 474
Population Fragmented Nuclei (%) [3]: 24.16% and 21.57%
Population Healthy Nuclei (%) [3]: 52.79% and 67.45%
Population Hoechst High Intensity Objects (%) [3]: 0%
Population Membrane Permeable-Phenotype (%) [3]: 4.23% and 3.49%
Population Mitochondria Different-Phenotype (%) [3]: 2.11% and 4.65%
Population Mitotic Cells (%) [3]: 93.55% and 71.43%
Population Normal (%) [3]: 100%
Population Pyknosed Nuclei (%) [3]: 23.05% and 10.98%
Population Tubulin-Different-Phenotype (%) [3]: 14.79% and 23.26%
Total Cell Count [3]: 269 and 255
Population Apoptotic (%) [4]: 11.11% and 17.65%
Population Fragmented Nuclei (%) [4]: 39.53% and 37.88%
Population Healthy Nuclei (%) [4]: 53.49% and 59.43%
Population Hoechst High Intensity Objects (%) [4]: 0%
Population Membrane Permeable-Phenotype (%) [4]: 13.04% and 18.13%
Population Mitochondria Different-Phenotype (%) [4]: 11.11% and 4.27%
Population Mitotic Cells (%) [4]: 88.89% and 82.35%
Population Normal (%) [4]: 100%
Population Pyknosed Nuclei (%) [4]: 6.98% and 2.69%
Population Tubulin-Different-Phenotype (%) [4]: 58.94% and 76%
Total Cell Count [4]: 387 and 631
Population Apoptotic (%) [5]: 11.96% and 8.33%
Population Fragmented Nuclei (%) [5]: 17.32% and 18.8%
Population Healthy Nuclei (%) [5]: 61.43% and 70.94%
Population Hoechst High Intensity Objects (%) [5]: 0%
Population Membrane Permeable-Phenotype (%) [5]: 1.88% and 3.61%
Population Mitochondria Different-Phenotype (%) [5]: 6.39% and 2.41%
Population Mitotic Cells (%) [5]: 88.04% and 91.67%
Population Normal (%) [5]: 100%
Population Pyknosed Nuclei (%) [5]: 21.25% and 10.26%
Population Tubulin-Different-Phenotype (%) [5]: 24.06% and 42.97%
Total Cell Count [5]: 433 and 351
Population Apoptotic (%) [6]: 25% and 75%
Population Fragmented Nuclei (%) [6]: 43.91% and 38.05%
Population Healthy Nuclei (%) [6]: 54.09% and 60.35%
Population Hoechst High Intensity Objects (%) [6]: 0%
Population Membrane Permeable-Phenotype (%) [6]: 15.74% and 24.56%
Population Mitochondria Different-Phenotype (%) [6]: 9.88% and 3.1%
Population Mitotic Cells (%) [6]: 75% and 25%
Population Normal (%) [6]: 100%
Population Pyknosed Nuclei (%) [6]: 2% and 1.6%
Population Tubulin-Different-Phenotype (%) [6]: 61.73% and 91.37%
Total Cell Count [6]: 599 and 749

COc1ccc2nc3ccc(OC)cc3c(SCCCN)c2c1.Cl
Population Apoptotic (%) [1]: 27.78% and 22.73%
Population Fragmented Nuclei (%) [1]: 27.67% and 18.52%
Population Healthy Nuclei (%) [1]: 58.1% and 71.3%
Population Hoechst High Intensity Objects (%) [1]: 0%
Population Membrane Permeable-Phenotype (%) [1]: 4.08% and 5.19%
Population Mitochondria Different-Phenotype (%) [1]: 10.88% and 10.39%
Population Mitotic Cells (%) [1]: 72.22% and 77.27%
Population Normal (%) [1]: 100%
Population Pyknosed Nuclei (%) [1]: 14.23% and 10.19%
Population Tubulin-Different-Phenotype (%) [1]: 28.57% and 25.97%
Total Cell Count [1]: 253 and 216
Population Apoptotic (%) [2]: 50%
Population Fragmented Nuclei (%) [2]: 83.22% and 87.99%
Population Healthy Nuclei (%) [2]: 15.99% and 11.88%
Population Hoechst High Intensity Objects (%) [2]: 0.3% and 6.47%
Population Membrane Permeable-Phenotype (%) [2]: 6.17% and 4.52%
Population Mitochondria Different-Phenotype (%) [2]: 24.69% and 15.25%
Population Mitotic Cells (%) [2]: 50%
Population Normal (%) [2]: 99.7% and 93.53%
Population Pyknosed Nuclei (%) [2]: 0.79% and 0.13%
Population Tubulin-Different-Phenotype (%) [2]: 53.09% and 68.93%
Total Cell Count [2]: 1016 and 1593
Population Apoptotic (%) [3]: 7.41% and 18.18%
Population Fragmented Nuclei (%) [3]: 25% and 14.63%
Population Healthy Nuclei (%) [3]: 63.36% and 74.63%
Population Hoechst High Intensity Objects (%) [3]: 0%
Population Membrane Permeable-Phenotype (%) [3]: 4.76% and 3.27%
Population Mitochondria Different-Phenotype (%) [3]: 5.44% and 7.84%
Population Mitotic Cells (%) [3]: 92.59% and 81.82%
Population Normal (%) [3]: 100%
Population Pyknosed Nuclei (%) [3]: 11.64% and 10.73%
Population Tubulin-Different-Phenotype (%) [3]: 25.17% and 21.57%
Total Cell Count [3]: 232 and 205
Population Fragmented Nuclei (%) [4]: 83.95% and 88.56%
Population Healthy Nuclei (%) [4]: 15.31% and 11.32%
Population Hoechst High Intensity Objects (%) [4]: 0% and 5.09%
Population Membrane Permeable-Phenotype (%) [4]: 1.21% and 3.16%
Population Mitochondria Different-Phenotype (%) [4]: 27.27% and 24.21%
Population Mitotic Cells (%) [4]: 87.5% and 50%
Population Normal (%) [4]: 100% and 94.91%
Population Pyknosed Nuclei (%) [4]: 0.74% and 0.12%
Population Tubulin-Different-Phenotype (%) [4]: 47.27% and 59.47%
Total Cell Count [4]: 1078 and 1768
Population Fragmented Nuclei (%) [5]: 28.35% and 15.03%
Population Healthy Nuclei (%) [5]: 66.14% and 83.42%
Population Hoechst High Intensity Objects (%) [5]: 0%
Population Membrane Permeable-Phenotype (%) [5]: 1.79% and 1.24%
Population Mitotic Cells (%) [5]: 71.43% and 100%
Population Normal (%) [5]: 100%
Population Pyknosed Nuclei (%) [5]: 5.51% and 1.55%
Population Tubulin-Different-Phenotype (%) [5]: 18.45% and 20.5%
Total Cell Count [5]: 254 and 193
Population Apoptotic (%) [6]: 60%
Population Fragmented Nuclei (%) [6]: 84.38% and 88.09%
Population Healthy Nuclei (%) [6]: 15.23% and 11.61%
Population Hoechst High Intensity Objects (%) [6]: 1.01% and 7.64%
Population Membrane Permeable-Phenotype (%) [6]: 2.56% and 4.71%
Population Mitochondria Different-Phenotype (%) [6]: 6.67% and 4.19%
Population Mitotic Cells (%) [6]: 40%
Population Normal (%) [6]: 98.99% and 92.36%
Population Pyknosed Nuclei (%) [6]: 0.39% and 0.3%
Population Tubulin-Different-Phenotype (%) [6]: 27.69% and 51.83%
Total Cell Count [6]: 1293 and 1781

Source: ChEMBL document CHEMBL5724801, “EUbOPEN Chemogenomics Library - Multiplex” (2024)
